Laboratory results taken from ChEMBL document CHEMBL1153806, “Preclinical efficacy of a carboxylesterase 2-activated prodrug of doxazolidine” (J Med Chem, 2009).
The source made the active and inactive calls. The rule behind the calls is not given here.

Columns and labels:
[1] = system: Mus musculus; experiment: Toxicity in athymic nude mouse xenografted with human NCI-H1435 cells expressing CES2 gene assessed as occurrence of diarrhea at 3 to 4 mg/kg, iv administered on day 7, 14 and 21 after tumor implantation; type: organism-based; design: dose 3-4 mg/kg, route intravenous; settings: in vivo
[2] = system: HepG2; experiment: Antitumor activity against human HepG2 cells expressing CES2 gene xenografted in pentyl PABC-doxazolidine-treated NOD/SCID mouse assessed as slowing of large, rapidly growing tumor growth at 5 mg/kg, iv administered on day 52 after tumor implantation; type: functional, organism-based; design: dose 5 mg/kg
Summary of the method: (§1)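 NOD/SCID females, 4–6 weeks old, each given ~1.5 × 10⁷ N-Hep G2 cells s.c. in the left flank; 10 mice/group. Dosed i.v. by tail vein on days 7, 14 and 21, in mg/kg Dox-equivalent, from DMSO diluted into D5W (5% DMSO/95% D5W), 100 µL/mouse. Vehicle-only controls. The 3 mg/kg group was redosed at 5 mg/kg on days 45 and 52. Tumor volume (π × short diameter² × long diameter/6) measured weekly.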

[3] = Metabolic stability in NOD/SCID mouse plasma up to 24 hrs by reverse-phase HPLC analysis; type: ADME, cell-free; settings: read-out: Stability
Summary of the method: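 PPD from a 1 mM DMSO stock diluted 10 µL into 190 µL of plasma (healthy NOD/SCID mouse, or pooled human from 40 donors) at 37 °C; sampled at 0 and 24 h. Samples digested with proteinase K (2 mg/mL) for 4 h at 37 °C, then run on C18 reverse-phase HPLC with a triethylammonium acetate pH 6.0/acetonitrile gradient, detection at 480 nm.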

[4] = system: Mus musculus; experiment: Toxicity in athymic nude mouse xenografted with human NCI-H1435 cells expressing CES2 gene assessed as vacuolar damage in ileum administered with six iv injection of 3 to 4 mg/kg by hematoxylin/eosin staining-based microscopy; type: organism-based; design: dose 3-4 mg/kg, route intravenous; settings: in vivo
Summary of the method: (§2)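 Kidney and ileum taken from the H1435 nude-mouse study (six i.v. injections). Formalin-fixed for 24 h, paraffin-embedded, and cut into 4 µm sections. Sections deparaffinized in xylene, rehydrated through an ethanol series, stained in Harris hematoxylin for 50 s with eosin, then dehydrated and mounted. Morphology assessed by microscopy.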

[5] = system: NCI-H1435; experiment: Antitumor activity against human NCI-H1435 cells expressing CES2 gene xenografted in athymic nude mouse assessed as reduction in tumor size at 3 to 4 mg/kg, iv administered on day 7, 14 and 21 after tumor implantation; type: functional, organism-based
Summary of the method: (§3)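 Athymic nude females, 4–6 weeks old, given ~2 × 10⁶ H1435 cells s.c. in the left flank on day 0; 10 mice/group. I.v. tail-vein doses (Dox-equivalent mg/kg) in 5% DMSO/95% D5W on days 7, 14 and 21, with all groups retreated on days 56, 63 and 70; vehicle controls. Caliper volume π × short² × long/6. Cube roots analysed with day-7 size as baseline covariate, by period.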

[6] = system: Mus musculus; experiment: Toxicity in athymic nude mouse xenografted with human NCI-H1435 cells expressing CES2 gene assessed as myofibril disorganization and vacuolization of heart tissue administered with six iv injection of 3 to 4 mg/kg by hematoxylin/eosin staining-based microscopy; type: organism-based; design: dose 3-4 mg/kg, route intravenous; settings: in vivo
Summary of the method: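 Hearts and livers taken from the H1435 nude-mouse study (six i.v. injections) after CO₂/cervical dislocation. Fixed in 10% formalin for 24 h, paraffin-embedded, and cut at 4 µm. Slides deparaffinized in xylene and ethanol, stained with Mayer's hematoxylin for 2 min, blued in 1% ammonium hydroxide, and counterstained with eosin for 30 s. Examined by light microscopy.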

[7] = system: Mus musculus; experiment: Toxicity in NOD/SCID mouse xenografted with human HepG2 cells expressing CES2 gene assessed as body weight loss at 5 mg/kg, iv administered on day 7, 14 and 21 after tumor implantation measured after 3 weeks; type: organism-based; design: dose 5 mg/kg, route intravenous; settings: in vivo, 504 h
Summary of the method: (§4)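 Same NOD/SCID N-Hep G2 flank xenograft model: i.v. tail-vein dosing on days 7, 14 and 21 in 5% DMSO/95% D5W, doses in Dox-equivalent mg/kg, 10 mice/group, vehicle controls. Body weight recorded weekly and followed over the first 5 weeks.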

[8] = system: Mus musculus; experiment: Toxicity in athymic nude mouse xenografted with human NCI-H1435 cells expressing CES2 gene assessed as occurrence of fatty liver administered with six iv injection of 4 mg/kg by hematoxylin/eosin staining-based microscopy; type: organism-based; design: dose 4 mg/kg, route intravenous; settings: in vivo
Summary of the method: (§5)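 Female athymic nude mice, 4–6 weeks old, 10 per group. About 2 × 10⁶ H1435 cells were implanted s.c. into the left flank. I.v. tail-vein doses (Dox-equivalent) were given on days 7, 14, 21, 56, 63 and 70 in 5% DMSO/95% D5W. At sacrifice, organs were fixed in 10% formalin for 24 h and paraffin-embedded. Sections were cut at 4 µm and stained with hematoxylin/eosin for microscopy.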

[9] = system: HepG2; experiment: Cytotoxicity against human HepG2 cells expressing CES2 gene expressing CES2 gene after 5 to 6 days by MTT assay; type: functional
[10] = system: Mus musculus; experiment: Toxicity in NOD/SCID mouse xenografted with human HepG2 cells expressing CES2 gene assessed as body weight change at 3 mg/kg, iv administered on day 7, 14 and 21 after tumor implantation; type: organism-based; design: dose 3 mg/kg, route intravenous; settings: in vivo; summary of the method: as §4
[11] = system: NCI-H1435; experiment: Antitumor activity against human NCI-H1435 cells expressing CES2 gene xenografted in athymic nude mouse assessed as inhibition of tumor growth at 3 mg/kg, iv administered on day 7, 14 and 21 after tumor implantation; type: functional, organism-based; design: dose 3 mg/kg; summary of the method: as §3
[12] = organism: Homo sapiens; experiment: Metabolic stability in human plasma up to 24 hrs by reverse-phase HPLC analysis
[13] = system: NCI-H1435; experiment: Antitumor activity against human NCI-H1435 cells expressing CES2 gene xenografted in athymic nude mouse assessed as inhibition of tumor growth at 4 mg/kg, iv administered on day 7, 14 and 21 after tumor implantation; type: functional, organism-based; design: dose 4 mg/kg; summary of the method: as §3
[14] = system: HepG2; experiment: Antitumor activity against human HepG2 cells expressing CES2 gene xenografted in pentyl PABC-doxazolidine-pretreated NOD/SCID mouse assessed as slowing of large, rapidly growing tumor growth at 5 mg/kg, iv administered on day 45 after tumor implantation; type: functional, organism-based; design: dose 5 mg/kg; summary of the method: as §1
[15] = system: Mus musculus; experiment: Toxicity in NOD/SCID mouse xenografted with human HepG2 cells expressing CES2 gene assessed as survival at 5 mg/kg, iv administered on day 7, 14 and 21 after tumor implantation; type: organism-based; design: dose 5 mg/kg, route intravenous; settings: in vivo
Summary of the method: (§6)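 Female NOD/SCID mice, 4–6 weeks old, 10 per group. About 1.5 × 10⁷ N-Hep G2 cells were injected s.c. into the left flank. Tail-vein i.v. dosing (mg/kg Dox-equivalent weight) was given on days 7, 14 and 21. Vehicle was 5% DMSO/95% D5W, and controls received vehicle only. Body weight was measured weekly over the first 5 weeks. Survival was followed to study end.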

[16] = system: NCI-H460; experiment: Cytotoxicity against human H460 cells expressing CES2 gene
[17] = system: Mus musculus; experiment: Toxicity in athymic nude mouse xenografted with human NCI-H1435 cells expressing CES2 gene assessed as inflammatory cell infiltration in ileum administered with six iv injection of 3 to 4 mg/kg by hematoxylin/eosin staining-based microscopy; type: organism-based; design: dose 3-4 mg/kg, route intravenous; settings: in vivo; summary of the method: as §2
[18] = system: Mus musculus; experiment: Toxicity in athymic nude mouse xenografted with human NCI-H1435 cells expressing CES2 gene assessed as thickening of Bowman's capsule in glomerulus administered with six iv injection of 4 mg/kg by hematoxylin/eosin staining-based microscopy; type: organism-based; design: dose 4 mg/kg, route intravenous; settings: in vivo; summary of the method: as §5
[19] = system: Mus musculus; experiment: Toxicity in NOD/SCID mouse xenografted with human HepG2 cells expressing CES2 gene assessed as body weight change at 4 mg/kg, iv administered on day 7, 14 and 21 after tumor implantation; type: organism-based; design: dose 4 mg/kg, route intravenous; settings: in vivo; summary of the method: as §6

CCCCCOC(=O)Nc1ccc(COC(=O)N2CO[C@@H]3[C@H](C)O[C@@H](O[C@H]4C[C@](O)(C(=O)CO)Cc5c(O)c6c(c(O)c54)C(=O)c4c(OC)cccc4C6=O)C[C@@H]32)cc1
Activity [1]: Non-toxic | Activity [2]: Active | remaining at 24 h [3]: 16% | Activity [4]: Non-toxic | Activity [5]: inactive | Activity [6]: Non-toxic | Activity [7]: 18% | Activity [8]: Toxic | logIC50 [9]: -6.9 | Activity [10]: Non-toxic | inhibition [11]: Active | remaining at 24 h [12]: 75% | inhibition [13]: Active | Activity [14]: Active | Activity [15]: Non-toxic | GI50 [16]: 447 nM | Activity [17]: Non-toxic | Activity [18]: Toxic | Activity [19]: Active
